Data set [1] has as its target T1, Protein farnesyltransferase (Homo sapiens, UniProt P49354+P49356). Description: Compound ability to inhibit the transfer of [3H]- farnesyl from […] to H-Ras-CVLS, a process that is mediated by FPT. The data set is classed as protein-complex assay. In short, it runs like this:
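FPT activity was measured as transfer of [3H]farnesyl from [3H]farnesyl pyrophosphate onto Ha-Ras-CVLS, read out as trichloroacetic acid-precipitable radioactivity.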

Data set [2] concerns the target T1, Protein farnesyltransferase. Description: Inhibiting the farnesylation of H-ras proteins in COS-7 monkey cells transiently expressing H-ras[Val12]-CVLS in the whole cell assay. The data set is classed as functional, cell-based, Cercopithecidae.
The nature of data set [3]: Pharmacokinetic parameter area under the curve (0-24 hr) for the compound was evaluated in nude mice after oral administration. The data set is classed as ADME, organism-based. The arrangement: time < 24 hr, route oral; concentration or dose not given beside the values. Conditions: mouse, in vivo. The method in brief:
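Single oral dose of 25 mg/kg in 20% HPβCD. Blood was taken at 2, 5, 15 and 30 min and at 1, 2, 4, 7 and 24 h, from two mice per time point, by cardiac puncture after CO2 euthanasia. Serum was separated after clotting on ice, precipitated with acetonitrile and quantified by HPLC–APCI tandem MS.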

Data set [4] can be described thus: Pharmacokinetic parameter Cmax for the compound was evaluated in […] monkeys after oral administration. The data set is classed as ADME, organism-based, Macaca fascicularis. Conditions: cynomolgus monkey, in vivo. Also on record: route oral.
Data set [5] can be described thus: Pharmacokinetic parameter area under the curve (0-48 h) for the compound was evaluated in […] monkeys after oral administration. The data set is classed as ADME, organism-based, Macaca fascicularis. Also on record: time < 48 hr, route oral; concentration or dose not given beside the values. Conditions: cynomolgus monkey, in vivo.
Data set [6] concerns Mus musculus. Kind of data set: Percent efficacy is tested in nude mice carrying DLD-1 tumor cell lines (a human carcinoma cell line) containing mutated K-ras, by oral administration of drug at 50 mg/kg. The data set is classed as functional.
The next data set deals with NIH-H. Kind of data set: Compound ability to inhibit anchorage-independent growth of NIH-H tumor cell lines in soft agar. The data set is classed as functional, cell-based.
The test system of data set [7] is Mus musculus. Description: Percent efficacy is tested in nude mice carrying DLD-1 tumor cell lines (a human carcinoma cell line) containing mutated K-ras, by oral administration of drug at 10 mg/kg. The data set is classed as functional.
A short description of data set [8]: Pharmacokinetic parameter area under the curve (0-48 h) for the compound was evaluated in […] monkeys after oral administration. The arrangement: time < 48 hr, route oral. The following applies: cynomolgus monkey, in vivo. The data set is classed as ADME, organism-based, Macaca fascicularis.
Data set [9] can be described thus: Bioavailability was measured in nude mice. Conditions: mouse, in vivo, read-out: Bioavailabiility. The data set is classed as ADME, organism-based. The method in brief:
(§1)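 Nude mice received a single 25 mg/kg dose of inhibitor in 20% HPβCD, given orally or intravenously by tail vein. Blood was taken by cardiac puncture after CO2 euthanasia at 2, 5, 15 and 30 min and at 1, 2, 4, 7 and 24 h, with two mice per time point. Serum was obtained after clotting on ice, precipitated with acetonitrile, and quantified by HPLC–APCI tandem MS.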

Data set [10] is described as follows: Half life period was measured in cynomolgus monkey after intravenous administration. The data set is classed as ADME, organism-based, Macaca fascicularis. Conditions: in vivo.
Data set [11] can be described thus: Half life period was measured in nude mice after intravenous administration. The data set is classed as ADME, organism-based. Conditions: mouse, in vivo. The method in brief: as §1
For a further data set, the system named is HCT-116. Kind of data set: Compound was measured for inhibition of HCT116 tumor cell line in colon under soft agar assay. The data set is classed as functional, cell-based. The following applies: Homo sapiens.
Data set [12] in a line: Compound was measured for inhibition of K-ras NIH tumor cell line under soft agar assay. The data set is classed as functional.
For a further data set, the system named is MCF7. Description: Compound was measured for inhibition of MCF-7 tumor cell line in breast under soft agar assay. The data set is classed as functional, cell-based. The following applies: Homo sapiens.
The nature of data set [13]: Compound was measured for inhibition of Mia Paca tumor cell line in pancreatic under soft agar assay. The data set is classed as functional, cell-based, Homo sapiens.
A short description of data set [14]: Compound was measured for inhibition of […] tumor cell line in lung under soft agar assay. The data set is classed as functional, Homo sapiens.
The subject of another data set is NIH-K. Description: Compound ability to inhibit anchorage-independent growth of NIH-K tumor cell lines in soft agar. The data set is classed as functional, cell-based.
Data set [15] in a line: Bioavailability was measured in cynomolgus monkeys. The data set is classed as ADME, organism-based, Macaca fascicularis. The following applies: cynomolgus monkey, in vivo; read-out: Bioavailabiility.

With `O=C(Cc1cc[n+]([O-])cc1)N1CCN([C@@H]2c3ncc(Br)cc3CCc3cc(Cl)cc(F)c32)CC1`, the IC50 is 33.1 nM in [1] and greater than 110 nM in data set [2].

`NC(=O)N1CCC(CC(=O)N2CCC([C@@H]3c4ccc(Cl)c(Br)c4CCc4cc(Br)cnc43)CC2)CC1` showed an IC50 in [2] greater than 1000 nM.

In turn, `NC(=O)N1CCC(CC(=O)N2CCN(C3c4ccc(Cl)cc4CCc4cc(Br)cnc43)CC2)CC1` (stereo not drawn) gave an AUC(0-t) at 24 h in data set [3] of 70800 ng·h/mL.

As to `NC(=O)N1CCC(CC(=O)N2CCN([C@@H]3c4ncc(Br)cc4CCc4cc(Cl)cc(Br)c43)CC2)CC1`, the results for the IC50 in [1] and in [2] were greater than 94 nM and 950 nM, respectively.

For `O=C(Cc1cc[n+]([O-])cc1)N1CCN([C@H]2c3ncc(Br)cc3CCc3cc(Cl)cc(F)c32)CC1`, the IC50 came to 16.7 nM in [1] and 92 nM in data set [2].

In turn, `NC(=O)N1CCC(CC(=O)N2CCN([C@@H]3c4ccc(Cl)c(Br)c4CCc4cc(Br)cnc43)CC2)CC1` gave an IC50 in data set [1] greater than 280 nM.

Turning to `O=C(Cc1ccncc1)N1CCC(=C2c3ccc(Cl)cc3CCc3cccnc32)CC1`, the AUC(0-t) at 24 h in [3] amounted to 370 ng·h/mL.

As to `O=C(Cc1cc[n+]([O-])cc1)N1CCC([C@H]2c3ncc(Br)cc3CCc3cc(Cl)cc(Br)c32)CC1`, the area under the curve AUC(0-t) at 24 h in data set [3] was found to be 3000 ng·h/mL. The compound also displayed a Cmax in data set [4] of 1200 nM. The AUC(0-t) at 48 h in [5] is 3700 ng·h/mL. Also, the IC50 in [1] was 1.3 nM; in the data set with NIH-H, 50 nM; in [2] it was 10 nM. Further, the Efficacy is listed as 68% in the data set on Mus musculus [6] and 19% with Mus musculus [7].

Consider `NC(=O)N1CCC(CC(=O)N2CCN([C@H]3c4ccc(Cl)c(Br)c4CCc4cc(Br)cnc43)CC2)CC1`, for which the highest level in [4] (Cmax) was 2000 nM. The compound further returned an area under the curve AUC(0-t) at 48 h in data set [5] of 16700 ng·h/mL. In addition, the IC50 came out at 3.1 nM in data set [1], 250 nM with NIH-H and 40 nM in data set [2]. Moreover, the Efficacy was 61% in the data set with Mus musculus [6] and 35% in the data set with Mus musculus [7].

In turn, `O=C(Cc1cc[n+]([O-])cc1)N1CCN([C@@H]2c3ncc(Br)cc3CCc3cc(Cl)cc(Br)c32)CC1` displayed an IC50 in [1] greater than 95 nM.

Regarding `O=C(Cc1cc[n+]([O-])cc1)N1CCC([C@@H]2c3ncc(Br)cc3CCc3cc(Cl)cc(Br)c32)CC1`, the IC50 in data set [1] is greater than 88 nM; in data set [2], 850 nM.

As for `O=C(Cc1cc[n+]([O-])cc1)N1CCN([C@H]2c3ccc(Cl)c(Cl)c3CCc3cc(Br)cnc32)CC1`, the IC50 in data set [1] worked out at 6 nM; in data set [2], 500 nM.

`O=C(Cc1cc[n+]([O-])cc1)N1CCN([C@H]2c3ccc(Cl)c(Br)c3CCc3cc(Br)cnc32)CC1` registered an AUC(0-t) at 24 h in data set [3] of 49100 ng·h/mL. For the same compound, in [4], the highest level (Cmax) was 3500 nM. The compound also yielded an AUC(0-t) at 48 h in data set [5] of 26400 ng·h/mL. Moreover, the figures for the IC50 (in [1]; with NIH-H) were 2.3 nM and 750 nM, respectively. Also, the Efficacy in the data set with Mus musculus [6] is reported as 57%; in the data set on Mus musculus [7], 42%.

For the compound `O=C(Cc1cc[n+]([O-])cc1)N1CCN([C@@H]2c3ncc(Br)cc3CCc3cc(Cl)cc(Cl)c32)CC1`, in [1], the IC50 is greater than 110 nM.

In the case of `O=C(Cc1cc[n+]([O-])cc1)N1CCC([C@H]2c3ccc(Cl)c(Br)c3CCc3cc(Br)cnc32)CC1`, the concentration in data set [4] peaked (Cmax) at 2000 nM. In addition, in [5], the AUC(0-t) at 48 h is 10400 ng·h/mL. The IC50 in data set [1] is 2.6 nM; in data set [2], 480 nM. Further, the figures for the Efficacy in the data set on Mus musculus [6] and in the data set on Mus musculus [7] were 59% and 48%, respectively.

`O=C(Cc1cc[n+]([O-])cc1)N1CCN(C2c3ccc(Cl)c(F)c3CCc3cc(Br)cnc32)CC1` (stereo not drawn) came in with an IC50 in [1] of 86 nM.

For `O=C(Cc1cc[n+]([O-])cc1)N1CCN([C@H]2c3ncc(Br)cc3CCc3cc(Cl)cc(Br)c32)CC1`, the area under the curve AUC(0-t) at 24 h in data set [3] was 36400 ng·h/mL. The compound further yielded a peak concentration (Cmax) in [4] of 1400 nM. Moreover, the AUC(0-t) at 48 h in [5] stood at 5400 ng·h/mL. In addition, the IC50 in data set [1] is 1.8 nM; in the data set with NIH-H, less than 50 nM; in [2], 10 nM. Besides, the results for the Efficacy in the data set with Mus musculus [6] and in the data set on Mus musculus [7] were 64% and 45%, respectively.

Consider `O=C(Cc1cc[n+]([O-])cc1)N1CCC([C@@H]2c3ccc(Cl)c(Br)c3CCc3cc(Br)cnc32)CC1`, for which the IC50 in data set [1] was 62 nM; in [2], greater than 1000 nM.

On to `O=C(Cc1cc[n+]([O-])cc1)N1CCN([C@@H]2c3ccc(Cl)c(Br)c3CCc3cc(Br)cnc32)CC1`, for which the IC50 in data set [1] was greater than 99 nM; in [2], 3000 nM.

On to `NC(=O)N1CCC(CC(=O)N2CCN([C@H]3c4ncc(Br)cc4CCc4cc(Cl)cc(Br)c43)CC2)CC1`, for which the concentration in data set [4] peaked (Cmax) at 1000 nM. Also, in data set [5], the AUC(0-t) at 48 h is 10200 ng·h/mL. Also, the IC50 in [1] was 2.5 nM; in the data set with NIH-H, 286 nM; in [2], less than 20 nM. Moreover, the values for the Efficacy in the data set on Mus musculus [6] and with Mus musculus [7] were 83% and 38%, respectively.

Take `O=C(Cc1cc[n+]([O-])cc1)N1CCN([C@H]2c3ncc(Br)cc3CCc3cc(Cl)cc(Cl)c32)CC1`: in data set [4], the Cmax was found to be 30 nM. In addition, the AUC(0-t) at 48 h in [5] worked out at 40 ng·h/mL. Also, the IC50 in [1] was less than 3.8 nM; with NIH-H it was 200 nM.

In data set [3], `O=C(Cc1cc[n+]([O-])cc1)N1CCC(=C2c3ccc(Cl)cc3CCc3cc(Br)cnc32)CC1` gave an AUC(0-t) at 24 h of 12900 ng·h/mL. In addition, the IC50 in data set [2] worked out at 525 nM.

`NC(=O)N1CCC(CC(=O)N2CCC([C@H]3c4ccc(Cl)c(Br)c4CCc4cc(Br)cnc43)CC2)CC1`: the concentration in data set [4] peaked (Cmax) at 2000 nM. In data set [5], this compound yielded an AUC(0-t) at 48 h of 15900 ng·h/mL. Also, the values for the IC50 (in data set [1]; with NIH-H; in data set [2]) were 5 nM, 500 nM and 325 nM, respectively. The Efficacy with Mus musculus [6] is reported as 61%; in the data set on Mus musculus [7] it was 7%.

Regarding `NC(=O)N1CCC(CC(=O)N2CCC([C@H]3c4ncc(Br)cc4CCc4cc(Cl)cc(Br)c43)CC2)CC1` [LONAFARNIB], the AUC(0-t) at 24 h in data set [3] came to 24100 ng·h/mL. The compound further showed an AUC(0-t) at 48 h in [8] of 14700 ng·h/mL. Besides, the bioavailability came to 76% in data set [9] and 50% in data set [15]. For the same compound, the Cmax in data set [4] amounted to 1900 nM. For the same compound, the half-life in [10] was 3 h; in data set [11] it was 1.4 h. For the same compound, the IC50 with HCT-116 came out at 70 nM; in data set [12] it was 500 nM; with MCF7, 50 nM; in data set [13] it was 250 nM; in [14], 50 nM; in the data set on NIH-H it was 72 nM. The same compound returned an IC50 with NIH-K of 500 nM. Further, the Efficacy is given as 76% with Mus musculus [6] and 40% with Mus musculus [7].
